SR-BI DiI-HDL act: activators of SR-BI mediated DiI-HDL uptake, primary screen, ldlA[mSR-BI] CHO cells, DiI fluorescence | 3 h; 100 = double the neutral-control signal | activation, % at 12.5 µM | 320,000 compounds, 0.096% hits;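 active = mean replicate activation of at least 60% and every replicate at or above 60%; inconclusive = mean or all-replicate condition met, but not both; inactive = mean below 60% and not all replicates reaching 60%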;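 note: 0% = median plate neutral-control signal and 100% = twice that signal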
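Assay system: LDL receptor-deficient CHO ldlA cells overexpressing murine SR-BI / Medium: BSA-supplemented, HEPES-buffered Ham's F12, pH 7.4 / Probe or stimulus: DiI-labelled HDL at 10 µg/mL final / Timing: compound with DiI-HDL co-incubation, 3 h at 37 °C / Technique: bottom-read cell fluorescence after medium removal, ex 550/em 595 nm / Measure: HDL uptake via cellular fluorescence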
dFosB act-1: activators of delta FosB homodimer, primary screen, biochemical, fluorescence polarization, TAMRA-CDK5 oligo, single point | 340,000 compounds, 0.99% hits | activation, % at 25 µM | Protein FosB (Mus musculus), P13346 | purified delta FosB; percent of positive-control signal above neutral wells | AID 493131, 2011;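 active = mean activation above about 17%, with every replicate also reaching it, limit read from the data, passing the limit was not always enough; inconclusive = only one of the two conditions met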
RAD54 inh: inhibitors of human RAD54 branch migration, primary screen, biochemical, fluorescence, single point | DNA repair and recombination protein RAD54-like (Homo sapiens), Q92698 | RAD54 Holliday junction branch migration, FAM/BHQ fluorescence | inhibition, % at 10.4 µM | 360,000 compounds, 0.14% hits | AID 602329, 2012;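 active = mean normalized replicate activity at least 40 and at least half of replicates scoring 40 or more; inconclusive = only one of the two criteria met; inactive = mean below 40 and under half of replicates reaching 40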;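 note: 0% = median of neutral control wells and 100% = median of positive control wells; inhibitors cause a drop in the FAM fluorescence signal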
SR-BI HDL uptake: inhibitors of SR-BI mediated HDL lipid uptake, primary screen, ldlA[mSR-BI] cells, fluorescence, single point. Scavenger receptor class B member 1 (Mus musculus), Q61009. ldlA[mSR-BI] CHO cells, DiI-HDL uptake fluorescence, 3 h. inhibition, % at 12.5 µM. 320,000 compounds, 0.96% hits;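 active = mean replicate inhibition of at least 70% and a set share of replicates each scoring 70 or more; inconclusive = meets just one of the two criteria; inactive = fails both criteria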;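 note: 0% = median of neutral control wells and 100% = median of positive control wells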
Target sequence (Q61009 whole entry, looked up): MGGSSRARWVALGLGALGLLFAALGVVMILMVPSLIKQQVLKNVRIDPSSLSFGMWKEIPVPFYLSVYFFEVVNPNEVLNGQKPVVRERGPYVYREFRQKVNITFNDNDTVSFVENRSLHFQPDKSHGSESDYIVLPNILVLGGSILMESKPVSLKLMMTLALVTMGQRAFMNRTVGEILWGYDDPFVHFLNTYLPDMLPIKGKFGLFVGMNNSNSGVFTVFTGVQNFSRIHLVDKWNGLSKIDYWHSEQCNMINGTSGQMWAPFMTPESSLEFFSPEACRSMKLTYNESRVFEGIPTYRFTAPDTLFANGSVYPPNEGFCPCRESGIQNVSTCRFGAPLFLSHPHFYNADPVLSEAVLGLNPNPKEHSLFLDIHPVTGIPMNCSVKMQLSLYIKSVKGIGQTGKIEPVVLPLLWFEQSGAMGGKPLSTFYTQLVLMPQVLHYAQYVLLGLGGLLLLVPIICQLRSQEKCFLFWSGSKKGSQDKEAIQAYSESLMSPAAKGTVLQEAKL
S100A4 inh HTS: inhibitors of S100A4-myosin IIA peptide binding, primary screen, biochemical, fluorescence polarization, TAMRA-MyoIIA peptide; Protein S100-A4 (Homo sapiens), P26447; inhibition, % at 10.7 µM; 360,000 compounds, 0.14% hits; AID 652163, 2013;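 active = mean inhibition of at least 70% across replicates, with every replicate also reaching that level; inconclusive = mean inhibition reaches 70% but some replicates fall short; inactive = mean inhibition below 70%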
Target sequence (P26447 whole entry, looked up): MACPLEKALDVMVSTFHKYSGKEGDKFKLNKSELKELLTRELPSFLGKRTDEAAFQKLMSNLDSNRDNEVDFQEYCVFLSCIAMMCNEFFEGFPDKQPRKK
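Test system: S100A4 monomer protein; Medium: HEPES pH 7.2 with CaCl2, KCl, NaCl, DTT, Triton; Probe or stimulus: TAMRA-labelled myosin IIA heavy-chain peptide probe, 5 nM; Doses: one dose per compound; Times: polarization read 5 min after assay mix addition, stable 5–60 min; Benchmarks: neutral control DMSO, positive control TFP.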
PvdQ inh: P. aeruginosa PvdQ acylase inhibitors, primary screen, biochemical, fluorescence, plate reader and imaging, single point; inhibition, % at 10 µM; PvdQ acylase [Pseudomonas aeruginosa LESB58]; AID 488965, 2010; 340,000 compounds, 0.063% hits; purified PvdQ acylase; in the data active = inhibition above about 30%, passing the limit was not always enough; inconclusive = no clear call, values can overlap the other calls;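 note: 0% = vehicle neutral wells and 100% = reference inhibitor wells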
dFosB act-2: activators of mouse delta FosB DNA binding, confirmation, biochemical, fluorescence polarization, TAMRA-CDK5 oligo, cherry-picked samples; shares compounds with dFosB act-1; purified delta FosB; normalised: neutral wells 0, positive control 100; activation, % at 24.9 µM; 2,400 tested, under 10 active;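 active = highest replicate activation at or above 34% and every replicate reaching that threshold; inconclusive = meets only one of the two criteria; inactive = meets neither criterion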;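 note: higher polarization means more probe DNA bound by delta FosB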
* = called active by the depositor; u = inconclusive; x = no result shown. Rows were chosen to be rich in hits. Some 1.6% of all compounds tested hit in one or more screens of this group.

SMILES | SR-BI DiI-HDL act | dFosB act-1 | RAD54 inh | SR-BI HDL uptake | S100A4 inh HTS | PvdQ inh | dFosB act-2
O=C(Nc1ccc(Cl)c(Cl)c1)c1ccncc1 | -2 | -8 | 2 | 2 | x | -13 | x
O=C(NNC(=O)c1c(O)c2ccccc2[nH]c1=O)c1ccccc1 | 17 | 83* | -2 | -17 | -2 | -2 | 0
Cc1nc2c(sc(=S)n2Cc2ccco2)c(=O)n1CC(=O)Nc1cc(F)ccc1F | -18 | 103* | 0 | 18 | -2 | -5 | 2
C[C@@H]1CCCCO[C@@H](CN(C)C(=O)NC2CCCCC2)[C@H](C)CN([C@@H](C)CO)C(=O)c2cc(NC(=O)c3ccncc3)ccc2O1 | x | x | 3 | x | 2 | x | x
COc1ccc(OC)c(NC(=O)c2[nH]c(C)c(C(C)=O)c2C)c1 | -71 | -8 | -4 | u | x | -10 | x
O=C(Nc1cc(Cl)ccc1-n1cncn1)c1ccc(Br)o1 | 14 | 36* | x | -14 | -4 | 1 | 1
COc1ccc2sc(-c3ccccc3OC)c(-c3ccc(OC)nc3)c2c1 | -33 | 3 | 0 | 33 | -10 | -8 | x
COCCN(C(=O)COC(=O)c1cc2ccccc2cc1OC)c1c(N)n(Cc2ccccc2)c(=O)[nH]c1=O | -55 | -17 | x | 55 | 2 | -16 | x
CCN1[C@@H]2c3ccc(-c4ccccc4)c(=O)n3C[C@H]1[C@H](CO)[C@H]2C(=O)NCc1ccccc1 | x | x | 4 | x | -3 | x | x
Cc1cnc(NC(=O)c2ccc3c(c2)OCCO3)s1 | -15 | -7 | -4 | 15 | -1 | 25 | x
NC(N)=NS(=O)(=O)c1ccc(NC(=S)NC(=O)/C=C/c2ccccc2)cc1 | 22 | 22* | -11 | -22 | 1 | -12 | 3
Cc1ccc2cc3cc(C(=O)NCc4ccc5c(c4)OCO5)oc3nc2c1 | 23 | 56* | -4 | -23 | x | -3 | 3
COc1ccccc1NC(=O)c1ccccc1Nc1ccccc1 | -38 | 2 | 0 | 38 | 1 | -21 | x
Cc1ccc(-c2cc3c(N=O)c4ccccc4c-3n[nH]2)cc1 | 2 | 32* | x | -2 | 0 | -13 | 2
O=C(NC(=S)Nc1ccc2oc(=O)ccc2c1)c1cccc(Cl)c1 | -18 | 88* | -5 | 18 | 1 | -16 | 0
CCC(=O)N1CC(=O)N2[C@H](C1)[C@@H](c1ccc(C#CC3CCCC3)cc1)[C@@H]2CO | x | x | x | x | -1 | x | x
Cc1ccc(Sc2cc(Cl)nc(N)n2)cc1 | -4 | 58* | 3 | 4 | x | -10 | 3
CO[C@@H]1CN(C)C(=O)c2cc(NC(=O)NC3CCCCC3)ccc2OC[C@@H](C)NC[C@@H]1C | x | x | 7 | x | 17 | x | x
CCOC(=O)CSc1nnc(NC(=O)c2ccc3c(c2)OCO3)s1 | 15 | 41* | -5 | -15 | -4 | -10 | 1
O=C(Nc1cccc(S(=O)(=O)N2CCCCC2)c1)c1c2c(nc3ccccc13)CCN(Cc1ccccc1)C2 | 0 | 52* | x | 0 | -11 | 7 | -2
NCCNc1ccc([N+](=O)[O-])c(Sc2nc3ccccc3[nH]2)c1 | 15 | 25* | x | -15 | x | -9 | 0
COc1ccc(S(=O)(=O)N2CCOCC2)cc1NC(=O)c1cc2c(s1)CCCC2 | -29 | -7 | x | 29 | x | -1 | x
COc1ccc(/C=N/NC(=O)c2cc(-c3ccccc3)nc3ccccc23)c(OC)c1 | -44 | 23* | x | 44 | 4 | -4 | 1
CCOc1cc(CNCCCN2CCOCC2)cc(Br)c1OCc1ccccc1Cl | 7 | 21* | 6 | -7 | -5 | 5 | 1
O=C(Cn1nnc(-c2ccccc2F)n1)Nc1cccc2ncccc12 | 29 | 26* | -6 | -29 | x | -10 | 6
SMILES | SR-BI DiI-HDL act | dFosB act-1 | RAD54 inh | SR-BI HDL uptake | S100A4 inh HTS | PvdQ inh | dFosB act-2
O=C(CSc1ccc(-c2ccc3c(c2)OCO3)nn1)Nc1nccs1 | -7 | 36* | x | 7 | 13 | -10 | -4
CCN(CC)CCN(C(=O)c1ccc2c(c1)CCCC2)c1nc2c(C)cccc2s1 | -59 | 29* | -19 | 59 | -4 | -15 | -5
CN(c1ccccc1)S(=O)(=O)c1ccc2ccccc2c1 | -25 | -5 | 10 | 25 | 8 | -13 | x
CCN(CC)CCCNC(=O)c1cc(Cl)c(NC(=O)C2=C(C)OCCS2)cc1OC | -3 | -4 | 9 | 3 | -8 | -14 | x
O=[N+]([O-])c1ccc(Oc2ccc(S(=O)(=O)N3CCOCC3)cc2)cc1 | x | -1 | 2 | x | 1 | -1 | x
COc1ccc(C(=O)Nc2nnc(SCC(=O)NCc3ccco3)s2)cc1OC | -7 | 26* | 1 | 7 | 0 | 15 | 2
COC(=O)c1ccccc1NC(=O)c1ccc(Cn2cc(Cl)cn2)o1 | -50 | -7 | 6 | 50 | x | -19 | x
COc1ccc(COCC(O)CN2CCC(CN3C(=O)c4cccc5cccc(c45)C3=O)CC2)cc1OC (stereo unspecified) | -39 | 28* | x | 39 | x | -16 | 5
C[C@@H]1CCCCO[C@@H](CN(C)C(=O)NC2CCCCC2)[C@@H](C)CN([C@@H](C)CO)C(=O)c2cc(N(C)C)ccc2O1 | x | x | -15 | x | 1 | x | x
Cc1cc(N/N=C/c2ccccc2F)nc(NCc2ccccc2)n1 | -17 | 6 | x | 17 | 0 | 6 | x
CC(=O)Nc1ccc(NC(=O)C(=O)NCC(c2ccco2)N2CCc3ccccc3C2)cc1 (stereo unspecified) | -14 | 22* | 5 | 14 | 1 | -7 | 3
O=C(NNC(=O)c1ccc(O)cc1O)c1ccc(Cl)cc1 | 24 | 4 | x | -24 | x | -9 | x
O=C(COC(=O)CSc1nnc(-c2ccc(Cl)cc2)o1)NCc1ccc2c(c1)OCO2 | 17 | 24* | 5 | -17 | x | -6 | 3
COc1ccc(S(=O)(=O)N2CCOC2CNC(=O)C(=O)NCCCn2ccnc2)cc1OC (stereo unspecified) | 9 | -1 | -5 | -9 | -5 | -15 | x

Bioassay records as filed in PubChem.
